Laboratory results reported in ChEMBL document CHEMBL1140903, “Reactions of functionalized sulfonamides: application to lowering the lipophilicity of cytosolic phospholipase A2alpha inhibitors” (J Med Chem, 2009).
Each block holds one molecule with its values, some of them ahead of it. Activity calls are given as the source filed them. No cut-off for these calls is given here.

What was measured:
[1] = tested on: MC9; assay: Inhibition of arachidonic acid-induced PGF2alpha release in mouse MC9 cells at 0.30 uM
[2] = tested on: MC9; assay: Inhibition of arachidonic acid-induced PGF2-alpha release in rat MC9 cells at 0.0005 uM; assay type: functional; conditions: Mus musculus
[3] = tested on: MC9; assay: Inhibition of IgE-specific antigen-induced PGF2-alpha release in rat MC9 cells at 0.0005 uM; assay type: functional; conditions: Mus musculus
[4] = tested on: MC9; assay: Inhibition of IgE-specific antigen-induced PGF2-alpha release in mouse MC9 cells at 0.40 uM
[5] = tested on: Blood; assay: Inhibition of A23187-induced TBX2 release in Sprague-Dawley rat whole blood; assay type: functional, tissue-based
Method in brief: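 Rat whole blood is stimulated with calcium ionophore A23187, and thromboxane B2 is the read-out (cPLA2α- and COX-1-dependent). IC50 is taken from at least two runs, each run the mean of triplicate assays.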

[6] = target: T1, Cytosolic phospholipase A2 (Homo sapiens, UniProt P47712); assay: Inhibition of human cytosolic PLA2alpha by GLU micelle assay
T1 sequence (P47712 whole entry): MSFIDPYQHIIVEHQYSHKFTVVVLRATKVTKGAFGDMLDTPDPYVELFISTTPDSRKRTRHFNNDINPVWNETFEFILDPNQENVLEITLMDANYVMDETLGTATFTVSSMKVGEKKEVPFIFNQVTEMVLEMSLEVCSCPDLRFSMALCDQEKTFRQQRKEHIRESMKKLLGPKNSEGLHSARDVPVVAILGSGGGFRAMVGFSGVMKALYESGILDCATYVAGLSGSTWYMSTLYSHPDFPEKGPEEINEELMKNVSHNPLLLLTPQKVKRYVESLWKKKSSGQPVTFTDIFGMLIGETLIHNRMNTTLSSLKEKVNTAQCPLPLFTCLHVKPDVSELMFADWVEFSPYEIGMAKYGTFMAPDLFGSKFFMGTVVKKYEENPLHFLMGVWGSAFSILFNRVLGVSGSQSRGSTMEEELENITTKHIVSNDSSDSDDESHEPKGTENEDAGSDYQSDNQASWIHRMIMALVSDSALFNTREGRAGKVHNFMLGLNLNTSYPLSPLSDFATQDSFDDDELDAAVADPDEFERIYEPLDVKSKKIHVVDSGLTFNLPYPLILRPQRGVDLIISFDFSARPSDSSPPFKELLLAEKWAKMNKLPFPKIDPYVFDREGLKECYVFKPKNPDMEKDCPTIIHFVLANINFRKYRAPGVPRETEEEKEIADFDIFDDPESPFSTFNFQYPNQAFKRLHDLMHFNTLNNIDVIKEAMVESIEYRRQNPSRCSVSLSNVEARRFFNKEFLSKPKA
Method in brief: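 Purified human cPLA2α with the substrate 7-hydroxycoumarinyl-γ-linolenate (GLU), presented in micelles containing a high concentration of detergent and lipid. IC50 is taken from at least two runs, each run the mean of duplicate assays.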

[7] = tested on: Rattus norvegicus; assay: Plasma concentration in carrageenan-induced paw edema Sprague-Dawley rat model at 15 mg/kg, iv; conditions: in vivo
[8] = tested on: Rattus norvegicus; assay: Antiinflammatory activity against carrageenan-induced paw edema in Sprague-Dawley rat at 15 mg/kg, iv; assay type: functional
Method in brief: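 Rat carrageenan paw edema after iv dosing in 50/50 PEG/DMSO, with paw swelling assessed 3 h after dosing. Groups of 10 animals; naproxen was used to define maximal % inhibition.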

[9] = tested on: MC9; assay: Inhibition of IgE-specific antigen-induced LBT4 release in mouse MC9 cells at 1.0 uM
[10] = tested on: MC9; assay: Inhibition of IgE-specific antigen-induced PGF2-alpha release in mouse MC9 cells at 1.0 uM
[11] = tested on: Blood; assay: Inhibition of A23187-induced TBX2 release in human whole blood at 10 uM; assay type: functional
[12] = tested on: MC9; assay: Inhibition of arachidonic acid-induced PGF2-alpha release in mouse MC9 cells at 1.0 uM
[13] = tested on: MC9; assay: Inhibition of IgE-specific antigen-induced PGF2alpha release in mouse MC9 cells at […]
[14] = tested on: MC9; assay: Inhibition of IgE-specific antigen-induced LBT4 release in mouse MC9 cells at […]
[15] = tested on: MC9; assay: Inhibition of IgE-specific antigen-induced LBT4 release in mouse MC9 cells at 0.333 uM
[16] = tested on: Blood; assay: Inhibition of A23187-induced TBX2 release in human whole blood; assay type: functional, tissue-based
Method in brief: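 Human whole blood is stimulated with calcium ionophore A23187 at a higher concentration than in the rat whole blood assay. Thromboxane production is the read-out.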

[17] = tested on: MC9; assay: Inhibition of IgE-specific antigen-induced LBT4 release in mouse MC9 cells at […]; remark: listed apart in the source
[18] = tested on: MC9; assay: Inhibition of arachidonic acid-induced PGF2-alpha release in mouse MC9 cells
[19] = tested on: MC9; assay: Inhibition of IgE-specific antigen-induced PGF2-alpha release in mouse MC9 cells
[20] = tested on: MC9; assay: Inhibition of IgE-specific antigen-induced PGF2alpha release in rat MC9 cells at 0.20 uM; conditions: Mus musculus, MC9, read-out: INH
[21] = tested on: MC9; assay: cells; conditions: Mus musculus, MC9, read-out: INH
[22] = tested on: Rattus norvegicus; assay: Antiinflammatory activity against carrageenan-induced paw edema in Sprague-Dawley rat at 10 mg/kg, iv; conditions: read-out: INH

Structure (SMILES): Cc1ccc(-c2cc(C(F)(F)F)nn2-c2ccc(S(N)(=O)=O)cc2)cc1 [CELECOXIB]
- inhibition at 0.3 µM [1]: 50%
- inhibition at 0.0005 µM [2]: 79%
- inhibition at 0.0005 µM [3]: 79%
- inhibition at 0.4 µM [4]: 50%

Structure (SMILES): O=C(O)c1ccc(OCCc2c(CCNS(=O)(=O)CCn3cnnn3)n(C(c3ccccc3)c3ccccc3)c3ccc(Cl)cc23)cc1
- IC50 [5]: 5600 nM
- IC50 [6]: 470 nM
- inhibition at 1 µM [9]: 59%
- inhibition at 1 µM [10]: 19%
- inhibition at 10 µM [11]: < 25%
- inhibition at 1 µM [12]: -5%

Structure (SMILES): O=C(O)c1ccc(OCCc2c(CCNS(=O)(=O)CCn3ncnn3)n(C(c3ccccc3)c3ccccc3)c3ccc(Cl)cc23)cc1
- inhibition at 0.33 µM at […] [13]: 71%
- inhibition at 0.333 µM [15]: 80%
- IC50 [5]: 450 nM
- IC50 [6]: 380 nM
- IC50 [16]: 2000 nM
- inhibition at 1 µM [12]: 4%

Structure (SMILES): CC(c1cc2ccccc2s1)N(O)C(N)=O (stereo unspecified) [ZILEUTON]
- inhibition at 0.55 µM at […] [17]: 50%
- Activity [18]: inactive
- Activity [19]: inactive

Structure (SMILES): COc1ccc2cc([C@H](C)C(=O)O)ccc2c1 [NAPROXEN]
- inhibition at 0.2 µM [20]: 50%
- inhibition at […] [21]: 50%
- inhibition in vivo at 10 mg/kg [22]: 50%

Now from value to molecule, other results behind:

- IC50 [5]: 70 nM
- IC50 [6]: 40 nM
- concentration [7]: 5.3 µM
Structure (SMILES): O=C(O)c1ccc(CCCc2c(CCNS(=O)(=O)Cc3ccc(Cl)c(Cl)c3)n(C(c3ccccc3)c3ccccc3)c3ccc(Cl)cc23)cc1 [EFIPLADIB]
- inhibition in vivo at 15 mg/kg [8]: 51%

- IC50 [5]: 3200 nM
- IC50 [6]: 350 nM
Structure (SMILES): NC(=O)C1CCCN1CCS(=O)(=O)NCCc1c(CCOc2ccc(C(=O)O)cc2)c2cc(Cl)ccc2n1C(c1ccccc1)c1ccccc1 (single isomer, unassigned)
- inhibition at 0.33 µM at […] [13]: 41%
- inhibition at 1 µM [12]: 8%
- inhibition at 0.33 µM at […] [14]: 41%
